# From ChEMBL document CHEMBL2380295, “Structure-activity studies on the side chain of a simplified analog of aplysiatoxin (aplog-1) with anti-proliferative activity” (Bioorg Med Chem, 2013)
# Tests used:
# Human gammaherpesvirus 4 [1] = test: Induction of EBV-early antigen expressed in human Raji cells at 10^-7 M after 48 hrs by immunofluorescence assay relative to control; assay type: organism-based; conditions: human gammaherpesvirus 4, raji, 0.1 µM
# Outline: (§1)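 Raji B-lymphoblastoid cells (5 × 10^5/mL) in RPMI 1640 with 10% FBS, with 4 mM sodium n-butyrate as synergist and test compound at 10^-7 or 10^-6 M (final DMSO 0.4%). Incubated 48 h at 37 °C under 5% CO2. Smears were stained by indirect immunofluorescence using NPC patient serum and FITC anti-human IgG. At least 500 cells counted; % EA-positive recorded; n = 3, SEM.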
# NCI-H460 = test: Growth inhibition of human NCI-H460 cells after 48 hrs by sulforhodamine B assay; assay type: functional; conditions: NCI-H460, 48 h
# Outline: (§2)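 Yamori 39-line human cancer panel, NCI method with modifications. Cells plated in RPMI 1640 plus 5% FBS, attached overnight, then exposed 48 h to compound at 10^-8, 10^-7, 10^-6, 10^-5 and 10^-4 M. Sulforhodamine B staining read at 525 nm; % growth = 100[(T−T0)/(C−T0)] from duplicate-point averages, with T0 the time-zero absorbance. GI50 is the concentration giving 50.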
# KM12 = test: Growth inhibition of human KM12 cells after 48 hrs by sulforhodamine B assay; assay type: functional; conditions: KM12, 48 h; outline: as §2
# MDA-MB-231 = test: Growth inhibition of human MDA-MB-231 cells after 48 hrs by sulforhodamine B assay; assay type: functional; conditions: MDA-MB-231, 48 h; outline: as §2
# NCI-H23 = test: Growth inhibition of human NCI-H23 cells after 48 hrs by sulforhodamine B assay; assay type: functional; conditions: NCI-H23, 48 h; outline: as §2
# [2] = Growth inhibition of human HCC2998 cells after 48 hrs by sulforhodamine B assay; assay type: functional; conditions: HCC 2998, 48 h; outline: as §2
# [3] = target: T1, Protein kinase C delta type (Homo sapiens, UniProt Q05655); test: Inhibition of [3H]PDBu binding to PKCdelta-C1B domain peptide (unknown origin)
# Outline: (§3)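 Competitive [3H]PDBu binding used 14 or 40 nM PKCδ C1 peptide and 20 nM [3H]PDBu (19.6 Ci/mmol), in 50 mM Tris-maleate (pH 7.4 at 4 °C) with 50 µg/mL phosphatidylserine, 3 mg/mL bovine γ-globulin and varied inhibitor concentrations. IC50 was taken as 50% inhibition of specific binding. Ki was derived by the Sharkey–Blumberg method.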
# MKN-74 = test: Growth inhibition of human MKN74 cells after 48 hrs by sulforhodamine B assay; assay type: functional; conditions: MKN-74, 48 h; outline: as §2
# [4] = Growth inhibition of human HBC4 cells after 48 hrs by sulforhodamine B assay; assay type: functional; conditions: HBC4, 48 h; outline: as §2
# SF-268 = test: Growth inhibition of human SF268 cells after 48 hrs by sulforhodamine B assay; assay type: functional; conditions: SF-268, 48 h; outline: as §2
# [5] = Cytotoxicity against human Raji cells assessed as cell viability at 10^-6 M; assay type: cell-based; conditions: read-out: Activity
# DMS-273 = test: Growth inhibition of human DMS273 cells after 48 hrs by sulforhodamine B assay; assay type: functional; conditions: DMS-273, 48 h; outline: as §2
# A549 = test: Growth inhibition of human A549 cells after 48 hrs by sulforhodamine B assay; assay type: functional; conditions: A549, 48 h; outline: as §2
# [6] = Growth inhibition of human RXF631L cells after 48 hrs by sulforhodamine B assay; assay type: functional; conditions: RXF 631, 48 h; outline: as §2
# SK-OV-3 = test: Growth inhibition of human SKOV3 cells after 48 hrs by sulforhodamine B assay; assay type: functional; conditions: SK-OV-3, 48 h; outline: as §2
# [7] = target: T1, Protein kinase C delta type; test: Inhibition of [3H]PDBu binding to PKCdelta-C1A domain peptide (unknown origin); outline: as §3
# MCF7 = test: Growth inhibition of human MCF7 cells after 48 hrs by sulforhodamine B assay; assay type: functional; conditions: MCF7, 48 h; outline: as §2
# U-251 = test: Growth inhibition of human U251 cells after 48 hrs by sulforhodamine B assay; assay type: functional; conditions: U-251, 48 h; outline: as §2
# HCT-116 = test: Growth inhibition of human HCT116 cells after 48 hrs by sulforhodamine B assay; assay type: functional; conditions: HCT-116, 48 h; outline: as §2
# SNB-78 = test: Growth inhibition of human SNB78 cells after 48 hrs by sulforhodamine B assay; assay type: functional; conditions: SNB-78, 48 h; outline: as §2
# [8] = Cytotoxicity against human Raji cells assessed as cell viability at 10^-7 M; assay type: cell-based; conditions: read-out: Activity
# OVCAR-8 = test: Growth inhibition of human OVCAR8 cells after 48 hrs by sulforhodamine B assay; assay type: functional; conditions: OVCAR-8, 48 h; outline: as §2
# SF-539 = test: Growth inhibition of human SF539 cells after 48 hrs by sulforhodamine B assay; assay type: functional; conditions: SF-539, 48 h; outline: as §2
# HT-29 = test: Growth inhibition of human HT-29 cells after 48 hrs by sulforhodamine B assay; assay type: functional; conditions: HT-29, 48 h; outline: as §2
# [9] = Octanol-water partition coefficient, log P of the compound by HPLC analysis; assay type: physicochemical
# Outline: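 log P was estimated from HPLC retention, with column dead time measured using unretained formamide.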
# [10] = Growth inhibition of human MKN1 cells after 48 hrs by sulforhodamine B assay; assay type: functional; conditions: MKN-1, 48 h; outline: as §2
# SF-295 = test: Growth inhibition of human SF295 cells after 48 hrs by sulforhodamine B assay; assay type: functional; conditions: SF-295, 48 h; outline: as §2
# NCI-H226 = test: Growth inhibition of human NCI-H226 cells after 48 hrs by sulforhodamine B assay; assay type: functional; conditions: NCI-H226, 48 h; outline: as §2
# [11] = Growth inhibition of human HBC5 cells after 48 hrs by sulforhodamine B assay; assay type: functional; conditions: HBC5, 48 h; outline: as §2
# LOX IMVI = test: Growth inhibition of human LOXIMVI cells after 48 hrs by sulforhodamine B assay; assay type: functional; outline: as §2
# OVCAR-3 = test: Growth inhibition of human OVCAR3 cells after 48 hrs by sulforhodamine B assay; assay type: functional; conditions: OVCAR-3, 48 h; outline: as §2
# DU-145 = test: Growth inhibition of human DU145 cells after 48 hrs by sulforhodamine B assay; assay type: functional; conditions: DU-145, 48 h; outline: as §2
# OVCAR-5 = test: Growth inhibition of human OVCAR5 cells after 48 hrs by sulforhodamine B assay; assay type: functional; conditions: OVCAR-5, 48 h; outline: as §2
# St-4 = test: Growth inhibition of human St-4 cells after 48 hrs by sulforhodamine B assay; assay type: functional; conditions: St-4, 48 h; outline: as §2
# MKN-7 = test: Growth inhibition of human MKN7 cells after 48 hrs by sulforhodamine B assay; assay type: functional; conditions: MKN-7, 48 h; outline: as §2
# DMS-114 = test: Growth inhibition of human DMS114 cells after 48 hrs by sulforhodamine B assay; assay type: functional; conditions: DMS-114, 48 h; outline: as §2
# [12] = Growth inhibition of human BSY1 cells after 48 hrs by sulforhodamine B assay; assay type: functional; conditions: BSY-1, 48 h; outline: as §2
# HCT-15 = test: Growth inhibition of human HCT15 cells after 48 hrs by sulforhodamine B assay; assay type: functional; conditions: HCT-15, 48 h; outline: as §2
# Human gammaherpesvirus 4 [13] = test: Induction of EBV-early antigen expressed in human Raji cells at 10^-6 M after 48 hrs by immunofluorescence assay relative to control; assay type: organism-based; conditions: human gammaherpesvirus 4, raji, 1 µM; outline: as §1
# NCI-H522 = test: Growth inhibition of human NCI-H522 cells after 48 hrs by sulforhodamine B assay; assay type: functional; conditions: NCI-H522, 48 h; outline: as §2
# MKN-28 = test: Growth inhibition of human MKN28 cells after 48 hrs by sulforhodamine B assay; assay type: functional; conditions: MKN-28, 48 h; outline: as §2
# MKN-45 = test: Growth inhibition of human MKN45 cells after 48 hrs by sulforhodamine B assay; assay type: functional; conditions: MKN-45, 48 h; outline: as §2
# OVCAR-4 = test: Growth inhibition of human OVCAR4 cells after 48 hrs by sulforhodamine B assay; assay type: functional; conditions: OVCAR-4, 48 h; outline: as §2
# PC-3 = test: Growth inhibition of human PC3 cells after 48 hrs by sulforhodamine B assay; assay type: functional; conditions: PC-3, 48 h; outline: as §2
# ACHN = test: Growth inhibition of human ACHN cells after 48 hrs by sulforhodamine B assay; assay type: functional; outline: as §2
# SNB-75 = test: Growth inhibition of human SNB75 cells after 48 hrs by sulforhodamine B assay; assay type: functional; conditions: SNB-75, 48 h; outline: as §2
# T1 sequence (Q05655 whole entry, the tested form may be a part): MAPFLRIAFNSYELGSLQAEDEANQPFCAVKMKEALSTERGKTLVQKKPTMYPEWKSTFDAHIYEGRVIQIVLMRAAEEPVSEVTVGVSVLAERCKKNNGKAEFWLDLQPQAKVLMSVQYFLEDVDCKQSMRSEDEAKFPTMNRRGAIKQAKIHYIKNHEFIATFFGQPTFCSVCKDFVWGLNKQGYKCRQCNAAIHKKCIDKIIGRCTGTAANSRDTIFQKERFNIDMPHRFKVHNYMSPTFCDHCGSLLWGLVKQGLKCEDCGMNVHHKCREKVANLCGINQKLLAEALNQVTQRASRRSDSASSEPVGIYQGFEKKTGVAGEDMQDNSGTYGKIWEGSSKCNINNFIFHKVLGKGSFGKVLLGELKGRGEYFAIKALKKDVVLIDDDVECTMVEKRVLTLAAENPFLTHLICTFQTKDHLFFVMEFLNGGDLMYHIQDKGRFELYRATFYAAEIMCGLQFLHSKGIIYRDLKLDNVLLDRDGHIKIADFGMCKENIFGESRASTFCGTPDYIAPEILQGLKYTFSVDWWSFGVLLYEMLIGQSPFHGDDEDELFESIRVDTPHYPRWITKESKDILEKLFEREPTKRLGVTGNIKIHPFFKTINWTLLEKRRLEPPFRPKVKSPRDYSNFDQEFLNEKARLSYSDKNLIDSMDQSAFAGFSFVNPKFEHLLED
structure (smiles),measurement,setting,value
CC(=O)Nc1ccc(CCCC[C@@H]2C[C@@H]3C[C@@]4(O[C@H](CCC4(C)C)CC(=O)O[C@@H](CO)CC(=O)O3)O2)cc1O,Activity,Human gammaherpesvirus 4 [1],2.4%
same,GI50,NCI-H460,20.4 µM
same,GI50,KM12,31.6 µM
same,GI50,MDA-MB-231,16.6 µM
same,GI50,NCI-H23,33.9 µM
same,GI50,[2],13.8 µM
same,Ki,[3],0.036 µM
same,GI50,MKN-74,33.1 µM
same,GI50,[4],2.45 µM
same,GI50,SF-268,43.7 µM
same,viability at 1 µM,[5],60%
same,GI50,DMS-273,0.933 µM
same,GI50,A549,15.1 µM
same,GI50,[6],28.8 µM
same,GI50,SK-OV-3,34.7 µM
same,Ki,[7],0.29 µM
same,GI50,MCF7,40.7 µM
same,GI50,U-251,26.9 µM
same,GI50,HCT-116,31.6 µM
same,GI50,SNB-78,51.3 µM
same,viability at 0.1 µM,[8],60%
same,GI50,OVCAR-8,44.7 µM
same,GI50,SF-539,30.2 µM
same,GI50,HT-29,19.5 µM
same,logP,[9],2.7
same,GI50,[10],34.7 µM
same,GI50,SF-295,13.2 µM
same,GI50,NCI-H226,26.9 µM
same,GI50,[11],46.8 µM
same,GI50,LOX IMVI,12.9 µM
same,GI50,OVCAR-3,23.4 µM
same,GI50,DU-145,29.5 µM
same,GI50,OVCAR-5,20.4 µM
same,GI50,St-4,2.14 µM
same,GI50,MKN-7,30.2 µM
same,GI50,DMS-114,20.9 µM
same,GI50,[12],26.3 µM
same,GI50,HCT-15,33.9 µM
same,Activity,Human gammaherpesvirus 4 [13],2.4%
same,GI50,NCI-H522,25.7 µM
same,GI50,MKN-28,2.57 µM
same,GI50,MKN-45,28.8 µM
same,GI50,OVCAR-4,37.2 µM
same,GI50,PC-3,20.9 µM
same,GI50,ACHN,26.3 µM
same,GI50,SNB-75,41.7 µM
CC1(C)CC[C@@H]2CC(=O)O[C@@H](CO)CC(=O)O[C@@H]3C[C@@H](CCCCc4cc(O)ccc4I)O[C@@]1(C3)O2,Activity,Human gammaherpesvirus 4 [1],1.3%
same,GI50,NCI-H460,10.5 µM
same,GI50,KM12,10.5 µM
same,GI50,MDA-MB-231,1.55 µM
same,GI50,NCI-H23,7.94 µM
same,GI50,[2],0.891 µM
same,Ki,[3],0.0046 µM
same,GI50,MKN-74,11.7 µM
same,GI50,[4],0.158 µM
same,GI50,SF-268,13.8 µM
same,viability at 1 µM,[5],50%
same,GI50,DMS-273,0.251 µM
same,GI50,A549,4.07 µM
same,GI50,[6],12.9 µM
same,GI50,SK-OV-3,15.8 µM
same,Ki,[7],0.11 µM
same,GI50,MCF7,13.8 µM
same,GI50,U-251,12.9 µM
same,GI50,HCT-116,10.5 µM
same,GI50,SNB-78,15.1 µM
same,viability at 0.1 µM,[8],50%
same,GI50,OVCAR-8,16.2 µM
same,GI50,SF-539,11 µM
same,GI50,HT-29,13.8 µM
same,logP,[9],4.2
same,GI50,[10],10.7 µM
same,GI50,SF-295,6.31 µM
same,GI50,NCI-H226,12.6 µM
same,GI50,[11],15.8 µM
same,GI50,LOX IMVI,2 µM
same,GI50,OVCAR-3,5.89 µM
same,GI50,DU-145,12.9 µM
same,GI50,OVCAR-5,5.13 µM
same,GI50,St-4,0.427 µM
same,GI50,MKN-7,11.5 µM
same,GI50,DMS-114,11 µM
same,GI50,[12],9.77 µM
same,GI50,HCT-15,15.1 µM
same,Activity,Human gammaherpesvirus 4 [13],1.4%
same,GI50,NCI-H522,11.7 µM
same,GI50,MKN-28,0.813 µM
same,GI50,MKN-45,12 µM
same,GI50,OVCAR-4,13.8 µM
same,GI50,PC-3,4.68 µM
same,GI50,ACHN,10.7 µM
same,GI50,SNB-75,10.5 µM
